Measured values reported in ChEMBL document CHEMBL3046177, “Plant growth inhibitory activity of p-hydroxyacetophenones and tremetones from Chilean endemic Baccharis species and some analogous: a comparative study” (J Agric Food Chem, 2002).
Activity calls are given as the source filed them. No cut-off for these calls is given here.

Tests used:
Lactuca sativa [1] = assay: Phytotoxicity against Lactuca sativa (lettuce) assessed as inhibition of seed germination after 48 hr; format: functional
Method in brief: (§1)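 Seeds of uniform size on Whatman No.1 filter paper in 85 mm Petri dishes, wetted with 8 or 10 mL deionized water or test solution (MeOH < 1%); controls got matching water/methanol. Sealed, incubated at 28 °C in the dark, scored at 48 h intervals; germination = 1 mm radicle extrusion. Three replicates.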

Spinacia oleracea [2] = assay: Inhibition of H+ uptake in Spinacia oleracea (spinach) chloroplasts; format: functional; settings: for IC50: read-out: I50
Method in brief: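 Spinach thylakoids (from isolated chloroplasts, in sorbitol/tricine/MgCl2/NaCl buffer, pH 7.8) in 100 mM sorbitol, 5 mM MgCl2, 10 mM KCl, 1 mM Na+-tricine, pH 8, with 50 µM methyl viologen. Illuminated at 20 °C through 1% CuSO4 filter. H+ uptake recorded as pH rise from 8.0 to 8.1 with combination microelectrode on expanded scale.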

Physalis ixocarpa [3] = assay: Phytotoxicity against Physalis ixocarpa assessed as inhibition of seed respiration during germination after 72 hr; format: functional, organism-based; settings: read-out: I50
Method in brief: (§2)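 Oxygen uptake of germinating seeds measured polarographically with a Clark-type electrode at 25 °C in a nonilluminated cell over 5 and 10 min, at several compound concentrations. Expressed as percent of control (100%). Three experiments; RI50 from Probit analysis.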

Lactuca sativa [4] = assay: Phytotoxicity against Lactuca sativa (lettuce) assessed as inhibition of root development during seeding stage after 120 hr; format: functional, organism-based; settings: read-out: I50
Method in brief: (§3)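 Petri-dish seedling assay on filter paper wetted with test solution (MeOH < 1%), 28 °C in the dark. Coleoptile/hypocotyl and root lengths of all germinated seeds measured after 120 h, then plants dried to constant weight at 40 °C. Three replicates; 50% inhibitory concentrations by Probit analysis of percent inhibition versus concentration.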

Trifolium pratense [5] = assay: Phytotoxicity against Trifolium pratense (red clover) assessed as inhibition of shoot development during seeding stage after 120 hr; format: functional, organism-based; settings: read-out: I50; method in brief: as §3
Phaseolus vulgaris = assay: Inhibition of mitochondrial respiration in Phaseolus vulgaris root mitochondria assessed as reduction of oxygen uptake; format: functional; settings: read-out: I50
Method in brief: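 Mitochondria from roots of 72 h dark-grown (28 °C) bean seedlings, Percoll-gradient purified, 0.3-0.5 mg protein (Bradford) per run; integrity checked with HCN. Compounds in 0.5% methanol added after a constant state 3 rate with […] was reached. O2 uptake by Clark electrode; control is mitochondria with 0.5% MeOH. Three experiments; I50 by Probit.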

Lolium multiflorum [6] = assay: Phytotoxicity against Lolium multiflorum (Italian ryegrass) assessed as inhibition of shoot development during seeding stage after 120 hr; format: functional, organism-based; settings: read-out: I50; method in brief: as §3
Lactuca sativa [7] = assay: Phytotoxicity against Lactuca sativa (lettuce) assessed as inhibition of seed respiration during germination after 72 hr; format: functional, organism-based; settings: read-out: I50; method in brief: as §2
Lolium multiflorum [8] = assay: Phytotoxicity against Lolium multiflorum (Italian ryegrass) assessed as inhibition of root development during seeding stage after 120 hr; format: functional, organism-based; settings: read-out: I50; method in brief: as §3
[9] = Antioxidant activity assessed as inhibition of bleaching of water soluble crocin measured every 5 min by spectrophotometric analysis; format: functional
Method in brief: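 Aqueous mixture of 10 µM crocin, 1 mM t-BuOOH and 0.5 M t-BuOH with serial dilutions of test compound, placed under UV254 light; crocin bleaching (absorbance decrease) and fluorescence emission at 440 and 470 nm followed every 5 min. Three experiments, mean ± SEM.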

Spinacia oleracea [10] = assay: Inhibition of ATP synthesis in Spinacia oleracea (spinach) chloroplasts; format: functional
Method in brief: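 Spinach thylakoids in 100 mM sorbitol, 5 mM MgCl2, 10 mM KCl, 1 mM Na+-tricine, pH 8, with 50 µM methyl viologen as Hill-reaction electron acceptor. Illuminated at 20 °C through 1% CuSO4 filter. ATP synthesis measured titrimetrically.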

Physalis ixocarpa [11] = assay: Phytotoxicity against Physalis ixocarpa assessed as inhibition of shoot development during seeding stage after 120 hr; format: functional, organism-based; settings: read-out: I50; method in brief: as §3
Trifolium pratense [12] = assay: Phytotoxicity against Trifolium pratense (red clover) assessed as inhibition of seed respiration during germination after 72 hr; format: functional, organism-based; settings: read-out: I50; method in brief: as §2
Lolium multiflorum [13] = assay: Phytotoxicity against Lolium multiflorum (Italian ryegrass) assessed as inhibition of seed germination after 48 hr; format: functional; method in brief: as §1
Physalis ixocarpa [14] = assay: Phytotoxicity against Physalis ixocarpa assessed as inhibition of root development during seeding stage after 120 hr; format: functional, organism-based; settings: read-out: I50; method in brief: as §3
[15] = system: Radical scavenging activity; assay: Antioxidant activity assessed as DPPH free radical scavenging activity after 30 min by TLC autographic assay; format: functional; settings: in the assay text read “spectrophotometric assay” for “TLC autographic assay”; read-out: I50
Trifolium pratense [16] = assay: Phytotoxicity against Trifolium pratense (red clover) assessed as inhibition of root development during seeding stage after 120 hr; format: functional, organism-based; settings: read-out: I50; method in brief: as §3
Physalis ixocarpa [17] = assay: Phytotoxicity against Physalis ixocarpa assessed as inhibition of seed germination after 48 hr; format: functional; method in brief: as §1
Lactuca sativa [18] = assay: Phytotoxicity against Lactuca sativa (lettuce) assessed as inhibition of shoot development during seeding stage after 120 hr; format: functional, organism-based; settings: read-out: I50; method in brief: as §3
Trifolium pratense [19] = assay: Phytotoxicity against Trifolium pratense (red clover) assessed as inhibition of seed germination after 48 hr; format: functional; method in brief: as §1
Lolium multiflorum [20] = assay: Phytotoxicity against Lolium multiflorum (Italian ryegrass) assessed as inhibition of seed respiration during germination after 72 hr; format: functional, organism-based; settings: read-out: I50; method in brief: as §2
Lolium multiflorum [21] = assay: Phytotoxicity against Lolium multiflorum (Italian ryegrass) assessed as inhibition of seed respiration during germination after 24 hr; format: functional, organism-based; method in brief: as §2
Physalis ixocarpa [22] = assay: Phytotoxicity against Physalis ixocarpa assessed as inhibition of seed respiration during germination after 24 hr; format: functional, organism-based; method in brief: as §2
Trifolium pratense [23] = assay: Phytotoxicity against Trifolium pratense (red clover) assessed as inhibition of seed respiration during germination after 24 hr; format: functional, organism-based; method in brief: as §2
Lactuca sativa [24] = assay: Phytotoxicity against Lactuca sativa (lettuce) assessed as inhibition of seed respiration during germination after 24 hr; format: functional, organism-based; method in brief: as §2

| Compound | GI50 (Lactuca sativa [1]) | inhibition (Spinacia oleracea [2]) | IC50 (Spinacia oleracea [2]) | IC50 (Physalis ixocarpa [3]) | IC50 (Lactuca sativa [4]) | IC50 (Trifolium pratense [5]) | IC50 (Phaseolus vulgaris) | IC50 (Lolium multiflorum [6]) | IC50 (Lactuca sativa [7]) | IC50 (Lolium multiflorum [8]) | inhibition [9] | inhibition (Spinacia oleracea [10]) | IC50 (Physalis ixocarpa [11]) | IC50 (Trifolium pratense [12]) | GI50 (Lolium multiflorum [13]) | IC50 (Physalis ixocarpa [14]) | IC50 (Trifolium pratense [16]) | GI50 (Physalis ixocarpa [17]) | IC50 (Lactuca sativa [18]) | GI50 (Trifolium pratense [19]) | also measured |
| --- | --- | --- | --- | --- | --- | --- | --- | --- | --- | --- | --- | --- | --- | --- | --- | --- | --- | --- | --- | --- | --- |
| CC(=O)c1ccc2c(c1O)C[C@H](C1(C)CO1)O2 (some centres undefined) | 11.5 µM | Dose-dependent effect | 13.8 µM | 15.8 µM | 10.9 µM | 7.2 µM | 17.1 µM | 11.2 µM | 11 µM | 11.9 µM | Active | Dose-dependent effect | 7.7 µM | 10.1 µM | 10.4 µM | 9.9 µM | 7.1 µM | 8.7 µM | 10.5 µM | 7.1 µM | IC50 [15]: 30.6 µM; IC50 (Lolium multiflorum [20]): 18 µM |
| C=C(C)[C@H]1Cc2cc(C(C)=O)ccc2O1 [TREMETONE] | 45 µM | Dose-dependent effect | 70.7 µM |  | 44.2 µM | 35.5 µM |  | 35 µM |  | 36.1 µM | Active | Dose-dependent effect | 7.7 µM |  | 37.5 µM | 18.6 µM | 34.9 µM | 31.8 µM | 45 µM | 35.5 µM | I50 (Lolium multiflorum [21]): inactive; I50 (Physalis ixocarpa [22]): inactive; I50 (Trifolium pratense [23]): inactive; I50 (Lactuca sativa [24]): inactive |
| C=C(C)[C@H]1Cc2c(ccc(C(C)=O)c2O)O1 [4-HYDROXY TREMETONE] | 21 µM | Dose-dependent effect | 20.4 µM | 28.7 µM | 16.7 µM | 47.6 µM | 45 µM | 26.2 µM | 27 µM | 22.3 µM | Active | Dose-dependent effect | 15.2 µM | 22 µM | 25.5 µM | 12.7 µM | 46.3 µM | 16.6 µM | 19 µM | 17.8 µM | IC50 [15]: 53.2 µM; IC50 (Lolium multiflorum [20]): 39 µM |
